Activity calls are given as the source filed them. No cut-off for these calls is given here.
Tests used:
[1] = Oral bioavailability in CD1 mouse at 20 mg/kg; type: ADME, organism-based; conditions: in vivo
Summary of the method: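 Female CD-1 mice received 20 mg/kg either as an i.v. bolus or by oral gavage, in the same DMSO/PEG400/Tween 80/bicarbonate pH 9 vehicle. Plasma levels were measured by LC/MS/MS. Bioavailability = AUCoral/AUCiv × Doseiv/Doseoral, using noncompartmental AUCs.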

Mus musculus [2] = assay: Toxicity in CD1 mouse assessed as alanine transferase levels at 20 mg/kg, po administered daily once for 5 days measured 3 days after final dose; type: organism-based; set-up: dose 20 mg/kg, route oral; conditions: in vivo, 72 h
Escherichia coli [3] = assay: Bactericidal activity against Escherichia coli 8624 at 1 uM; type: functional, organism-based
Salmonella typhimurium [4] = assay: Bacteriostatic activity against Salmonella Typhimurium SL1344 at 1 uM in presence of epinephrine; type: functional, organism-based; conditions: Salmonella enterica subsp. enterica serovar Typhimurium str. SL1344
Escherichia coli [5] = assay: Antibacterial activity against Escherichia coli infected in New Zealand white rabbit assessed as inhibition of bacterial colonization in cecum at 20 mg/kg pretreated before 3 hrs of bacterial challenge; type: functional, organism-based; set-up: dose 20 mg/kg; conditions: Caecum
Mus musculus [6] = assay: Toxicity in CD1 mouse assessed as red cell distribution width at 20 mg/kg, po administered daily once for 5 days measured 3 days after final dose; type: organism-based; set-up: dose 20 mg/kg, route oral; conditions: in vivo, 72 h
Summary of the method: (§1)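 Female CD-1 mice (~22 g), three per group, given 20 mg/kg by oral gavage once daily for 5 days. Vehicle-only mice served as controls. Animals were weighed and observed daily. Three days after the last dose they were weighed and sacrificed. Blood was taken for chemistry and complete blood counts, and organs were weighed.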

Mus musculus [7] = assay: Toxicity in CD1 mouse assessed as neutrophil counts at 20 mg/kg, po administered daily once for 5 days measured 3 days after final dose; type: organism-based; set-up: dose 20 mg/kg, route oral; conditions: in vivo, 72 h; summary of the method: as §1
Mus musculus [8] = assay: Toxicity in CD1 mouse assessed as change in heart weight at 20 mg/kg, po administered daily once for 5 days measured 3 days after final dose; type: organism-based; set-up: dose 20 mg/kg, route oral; conditions: in vivo; summary of the method: as §1
[9] = Cmax in CD1 mouse at 20 mg/kg, po; type: ADME, organism-based; set-up: dose 20 mg/kg, route oral; conditions: in vivo
Summary of the method: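 Terminal cardiac bleeds were taken in groups of three at set times. Plasma was acetonitrile-precipitated with internal standard and analysed by LC/MS/MS against a spiked-plasma standard curve. Parameters came from noncompartmental analysis.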

Salmonella typhimurium [10] = assay: Antibacterial activity against Salmonella Typhimurium SL1344 infected in 129x1/SvJ mouse assessed as survival at 20 mg/kg, po administered 3 hrs pre and 3 hrs post-bacterial challenge measured after 12 days; type: functional
Summary of the method: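 Female 129x1/SvJ mice, 7–9 weeks old, were infected intraperitoneally with 10^8 cfu S. typhimurium SL1344. The test agent was given orally at 20 mg/kg in 5% DMSO/23% PEG400/70% Na bicarbonate pH 9/2% Tween 80, 3 h before and 3 h after infection. Controls were drug alone and infection alone. Groups of 10 mice were used and the experiment was repeated twice. Morbidity and death were recorded daily, and survivors were euthanized at day 12.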

[11] = biological target: Beta-1 adrenergic receptor (Homo sapiens) (UniProt P08588); assay: Effect on dobutamine-induced human beta-1-adrenergic receptor activation expressed in HEK293 cells assessed as cAMP release at 5 uM; type: functional, cell-based
Sequence of Beta-1 adrenergic receptor (Homo sapiens) (P08588 whole entry, looked up): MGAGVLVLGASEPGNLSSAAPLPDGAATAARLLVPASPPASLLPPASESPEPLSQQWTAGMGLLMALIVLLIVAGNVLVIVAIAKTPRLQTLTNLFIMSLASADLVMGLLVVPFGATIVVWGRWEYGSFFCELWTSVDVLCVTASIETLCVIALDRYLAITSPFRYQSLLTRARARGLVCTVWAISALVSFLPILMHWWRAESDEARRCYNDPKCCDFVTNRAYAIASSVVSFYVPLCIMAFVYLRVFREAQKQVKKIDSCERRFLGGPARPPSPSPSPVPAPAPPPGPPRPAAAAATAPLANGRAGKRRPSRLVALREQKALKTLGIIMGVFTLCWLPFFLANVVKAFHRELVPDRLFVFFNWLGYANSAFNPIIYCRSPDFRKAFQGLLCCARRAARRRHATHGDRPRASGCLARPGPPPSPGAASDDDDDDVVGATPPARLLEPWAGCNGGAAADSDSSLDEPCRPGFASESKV
Summary of the method: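 HEK293 cells carried an EPAC-based cAMP BRET reporter. The agonist for β1 (exogenous) was 1 nM dobutamine, for β2 (endogenous) 100 nM terbutaline, and for β3 (exogenous) 10 nM BRL37344. Each agonist was given alone or with 5 μM compound. Live-cell cAMP was read as triplicate means, representative of 3 experiments.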

Escherichia coli [12] = assay: Inhibition of AI3-induced Qsec-dependent virulence gene stx2A expression in Escherichia coli at 5 pM by quantitative real-time PCR; type: functional, organism-based
Mus musculus [13] = assay: Toxicity in CD1 mouse assessed as hemoglobin levels at 20 mg/kg, po administered daily once for 5 days measured 3 days after final dose; type: organism-based; set-up: dose 20 mg/kg, route oral; conditions: in vivo, 72 h; summary of the method: as §1
Escherichia coli [14] = assay: Antibacterial activity against Escherichia coli infected in New Zealand white rabbit assessed as inhibition of bacterial colonization in cecum at 20 mg/kg administered 24 hrs post-bacterial challenge; type: functional, organism-based; set-up: dose 20 mg/kg; conditions: Caecum
Escherichia coli [15] = assay: Antibacterial activity against Escherichia coli infected in New Zealand white rabbit assessed as inhibition of bacterial colonization in ileum at 20 mg/kg administered 24 hrs post-bacterial challenge; type: functional, organism-based; set-up: dose 20 mg/kg
[16] = AUC in CD1 mouse at 5 mg/kg, iv administered as bolus dose; type: ADME, organism-based; set-up: dose 5 mg/kg, route intravenous; conditions: plasma
Summary of the method: (§2)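 Groups of three were bled terminally by cardiac puncture at set times. Plasma was acetonitrile-precipitated with internal standard and quantified by electrospray LC/MS/MS against a plasma standard curve (10-1000 ng/ml). Noncompartmental analysis was used.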

Salmonella typhimurium [17] = assay: Antibacterial activity against Salmonella Typhimurium SL1344 infected in 129x1/SvJ mouse assessed as reduction of bacterial CFU in liver at 20 mg/kg, po after 48 hrs relative to control; type: functional
[18] = biological target: Beta-2 adrenergic receptor (Homo sapiens) (UniProt P07550); assay: Activation of human beta-2-adrenergic receptor expressed in HEK293 cells assessed as cAMP release at 5 uM; type: functional, cell-based
Sequence of Beta-2 adrenergic receptor (Homo sapiens) (P07550 whole entry, looked up): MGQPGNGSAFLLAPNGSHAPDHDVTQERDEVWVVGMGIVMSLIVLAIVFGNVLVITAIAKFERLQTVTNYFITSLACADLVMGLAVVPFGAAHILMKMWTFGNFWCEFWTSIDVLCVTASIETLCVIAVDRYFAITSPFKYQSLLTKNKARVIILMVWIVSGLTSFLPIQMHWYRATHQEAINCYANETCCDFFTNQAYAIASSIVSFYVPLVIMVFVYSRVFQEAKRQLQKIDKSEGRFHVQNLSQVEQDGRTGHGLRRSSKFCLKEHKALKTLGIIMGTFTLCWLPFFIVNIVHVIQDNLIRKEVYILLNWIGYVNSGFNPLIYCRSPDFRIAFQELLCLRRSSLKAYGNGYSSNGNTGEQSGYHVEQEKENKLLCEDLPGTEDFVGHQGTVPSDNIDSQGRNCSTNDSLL
Summary of the method: (§3)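 Live HEK293 cells carried an EPAC-based cAMP BRET reporter and expressed endogenous β2 or exogenous β1 or β3 adrenergic receptors. Cells were exposed to test compound alone at 5 μM. Values are means of triplicates, representative of 3 experiments.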

Mus musculus [19] = assay: Toxicity in CD1 mouse assessed as WBC counts at 20 mg/kg, po administered daily once for 5 days measured 3 days after final dose; type: organism-based; set-up: dose 20 mg/kg, route oral; conditions: in vivo, 72 h
Escherichia coli [20] = assay: Inhibition of epinephrine-induced EspB protein secretion in Escherichia coli 8624 at 5 pM by Western blot; type: functional, organism-based
Summary of the method: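 Secreted proteins in cell-free supernatant were TCA-precipitated and immunoblotted with rabbit polyclonal anti-EspA and anti-EspB, with ECL detection.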

Salmonella typhimurium [21] = assay: Antibacterial activity against Salmonella Typhimurium SL1344 infected in 129x1/SvJ mouse assessed as reduction of bacterial CFU in spleen at 20 mg/kg, po after 48 hrs relative to control; type: functional
[22] = test system: Francisella tularensis subsp. tularensis SCHU S4; assay: Antibacterial activity against Francisella tularensis SCHU S4 infected C3H HeN mouse assessed as survival at 20 mg/kg, po administered single dose 3 hrs post-bacterial measured after 9 days; type: functional
[23] = Cmax in CD1 mouse at 20 mg/kg, iv administered as bolus dose; type: ADME, organism-based; set-up: dose 20 mg/kg, route intravenous; conditions: in vivo; summary of the method: as §2
Mus musculus [24] = assay: Toxicity in CD1 mouse assessed as serum total protein levels at 20 mg/kg, po administered daily once for 5 days measured 3 days after final dose; type: organism-based; set-up: dose 20 mg/kg, route oral; conditions: in vivo, 72 h; summary of the method: as §1
Mus musculus [25] = assay: Toxicity in CD1 mouse assessed as total bilirubin levels at 20 mg/kg, po administered daily once for 5 days measured 3 days after final dose; type: organism-based; set-up: dose 20 mg/kg, route oral; conditions: in vivo, 72 h; summary of the method: as §1
[26] = biological target: Beta-1 adrenergic receptor (Homo sapiens) (UniProt P08588); assay: Activation of human beta-1-adrenergic receptor expressed in HEK293 cells assessed as cAMP release at 5 uM; type: functional, cell-based; summary of the method: as §3
Mus musculus [27] = assay: Toxicity in CD1 mouse assessed as phosphate levels at 20 mg/kg, po administered daily once for 5 days measured 3 days after final dose; type: organism-based; set-up: dose 20 mg/kg, route oral; conditions: in vivo, 72 h; summary of the method: as §1
Mus musculus [28] = assay: Toxicity in CD1 mouse assessed as change in thymus weight at 20 mg/kg, po administered daily once for 5 days measured 3 days after final dose; type: organism-based; set-up: dose 20 mg/kg, route oral; conditions: in vivo; summary of the method: as §1
[29] = test system: Francisella tularensis subsp. tularensis SCHU S4; assay: Bacteriostatic activity against Francisella tularensis SCHU S4 at 1 uM in presence of epinephrine; type: functional, organism-based
Escherichia coli [30] = assay: Inhibition of epinephrine-induced Qsec-dependent virulence gene ler expression in Escherichia coli at 5 pM by quantitative real-time PCR; type: functional, organism-based
[31] = AUC in CD1 mouse at 10 mg/kg, iv administered as bolus dose; type: ADME, organism-based; set-up: dose 10 mg/kg, route intravenous; conditions: plasma; summary of the method: as §2

O=S(=O)(Nc1ccccc1)c1ccc(NC(=S)Nc2ccccc2)cc1
bioavailability [1]: 69.3% | Activity (Mus musculus [2]): 31.7 U/L | Activity (Escherichia coli [3]): inactive | Activity (Salmonella typhimurium [4]): inactive | Activity (Escherichia coli [5]): inactive | Activity (Mus musculus [6]): 17.6% | Activity (Mus musculus [7]): 9.3% | Activity (Mus musculus [8]): Non-toxic | Cmax [9]: 2700 ng/mL | Activity (Salmonella typhimurium [10]): 20% | Activity [11]: inactive | Activity (Escherichia coli [12]): Active | Activity (Mus musculus [13]): 12 g/dL | Activity (Escherichia coli [14]): inactive | Activity (Escherichia coli [15]): inactive | AUC [16]: 1090 ng·h/mL | fold change (FC) (Salmonella typhimurium [17]): 10 | Activity [18]: inactive | Activity (Mus musculus [19]): 1.5 K/uL | Activity (Escherichia coli [20]): Active | fold change (FC) (Salmonella typhimurium [21]): 10 | Activity [22]: 80% | Cmax [23]: 4750 ng/mL | Activity (Mus musculus [24]): 4.4 g/dL | Activity (Mus musculus [25]): 0.2 mg/dL | Activity [26]: inactive | Activity (Mus musculus [27]): 11 mg/dL | Activity (Mus musculus [28]): Non-toxic | Activity [29]: inactive | Activity (Escherichia coli [30]): Active | AUC [31]: 2400 ng·h/mL
